Assay results collected from several papers.
Protocols differ between the studies behind these lines.

O=c1c2cc(F)c(Oc3ccc(OC(F)(F)F)cc3)cc2[nH]c2cc(Cl)cc(F)c12  half-life (metabolic stability; mouse, liver microsomes; 1 µM, pH 7.4): > 60 min
COc1ccc(N2CCN(CC(=O)Nc3ccc(C4=NN(C(C)=O)C(c5ccc(Cl)cc5Cl)C4)cc3)CC2)cc1 (stereo not drawn)  viability (MCF-10A; cell growth or viability, MTT; 50 µM, 96 h): 89%
Cc1cc(S(=O)(=O)N[C@H]2CC[C@H](N3CCN(CC4CCN(c5cccc6c5n(C)c(=O)n6C5CCC(=O)NC5=O)CC4)CC3)CC2)ccc1Nc1ncc(C(F)(F)F)c(N2CCC[C@](C)(O)C2)n1 (stereo partly drawn)  Papp A→B (MDCK; Caco-2; 1 µM, 2 h, pH 7.4): 0.7 ×10⁻⁶ cm/s
COc1ccc(N2CCN(CC(=O)Nc3ccc(C4=NN(C(C)=O)C(c5ccc(Br)cc5)C4)cc3)CC2)cc1 (stereo not drawn)  viability (MCF-10A; cell growth or viability, MTT; 50 µM, 96 h): 86%
O=c1c2ccc(Oc3ccccc3OC(F)(F)F)cc2[nH]c2cc(Cl)cc(F)c12  half-life (metabolic stability; mouse, liver microsomes; 1 µM, pH 7.4): 43.4 min
COc1ccc(-c2nn(-c3ccccc3)cc2C=Nc2c(N)nc(S)nc2O)cc1  CC50 (MCF-10A; cell growth or viability; 48 h): > 40 µM
C[C@H]1Oc2cc(cnc2N)-c2c(nn(C)c2C#N)CN(C)C(=O)c2ccc(F)cc21  concentration (male Sprague-Dawley rat, brain; oral, 10 mg/kg, 24 h, single dose): 16.4 ng/g
O=c1c2ccc(OCc3ccc(C(F)(F)F)cc3)cc2[nH]c2cc(Cl)cc(F)c12  half-life (metabolic stability; mouse, liver microsomes; 1 µM, pH 7.4): > 60 min
Cc1cc(S(=O)(=O)N[C@H]2CC[C@H](CN3CCN(c4ccc(C5CCC(=O)NC5=O)c(Cl)c4)CC3)CC2)ccc1Nc1ncc(C(F)(F)F)c(N2CCC[C@](C)(O)C2)n1 (stereo partly drawn)  Papp A→B (MDCK; Caco-2; 1 µM, 2 h, pH 7.4): 1.3 ×10⁻⁶ cm/s
O=c1c2c([nH]c3cc(Oc4cccc(OC(F)(F)F)c4)ccc13)CCCC2  half-life (metabolic stability; mouse, liver microsomes; 1 µM, pH 7.4): > 60 min
Nc1nc(S)nc(O)c1N=Cc1cn(-c2ccccc2)nc1-c1ccccc1  CC50 (MCF-10A; cell growth or viability; 48 h): > 30 µM
O=C(O)COc1cccc(-c2nc(Nc3ccc4[nH]ncc4c3)c3ccccc3n2)c1  IC50 (Solute carrier family 22 member 6 (SLC22A6, Homo sapiens, UniProt Q4U2R8); transporter uptake, inhibitor, radiometric): > 500 µM
O=C(CN1CCN(c2ccc(Cl)cc2)CC1)Nc1ccc(C(=O)C=Cc2ccco2)cc1  viability (MCF-10A; cell growth or viability, MTT; 50 µM, 96 h): 90%
Cc1cc(S(=O)(=O)N[C@]2(C)C[C@H](N3CCN(CC4CCN(c5ccc6c(c5F)n(C)c(=O)n6C5CCC(=O)NC5=O)CC4)CC3)C2)ccc1Nc1ncc(C(F)(F)F)c(N2CCC[C@](C)(O)C2)n1 (stereo partly drawn)  Papp A→B (MDCK; Caco-2; 1 µM, 2 h, pH 7.4): 3.2 ×10⁻⁶ cm/s
COc1ccc(N2CCN(CC(=O)Nc3ccc(C(=O)C=Cc4ccc(C)cc4)cc3)CC2)cc1  viability (MCF-10A; cell growth or viability, MTT; 50 µM, 96 h): 90%
CCCN(CCC)CCNc1ccc2c(=O)c3c([nH]c2c1)CCCC3  half-life (metabolic stability; mouse, liver microsomes; 1 µM, pH 7.4): 16.9 min
CC(=O)N1N=C(c2ccc(NC(=O)CN3CCN(c4ccc(Cl)cc4)CC3)cc2)CC1c1ccc(C)cc1 (stereo not drawn)  viability (MCF-10A; cell growth or viability, MTT; 50 µM, 96 h): 89%
CC(C)(C)OC(=O)N1CCC(Oc2ccc3c(=O)c4c(F)cc(Cl)cc4[nH]c3c2)CC1  half-life (metabolic stability; mouse, liver microsomes; 1 µM, pH 7.4): > 60 min
Cc1cc(S(=O)(=O)NC2CC(N3CCN(CC4CCN(c5ccc(NC6CCC(=O)NC6=O)cc5C)CC4)CC3)C2)ccc1Nc1ncc(C(F)(F)F)c(N2CCC[C@](C)(O)C2)n1 (stereo partly drawn)  Papp A→B (MDCK; Caco-2; 1 µM, 2 h, pH 7.4): 3.5 ×10⁻⁶ cm/s
O=c1c2c([nH]c3cccc(Oc4ccc(OC(F)(F)F)cc4)c13)CCCC2  half-life (metabolic stability; mouse, liver microsomes; 1 µM, pH 7.4): 11.9 min
COc1ccc(N2CCN(CC(=O)Nc3ccc(C4=NN(C(C)=O)C(c5ccccc5)C4)cc3)CC2)cc1 (stereo not drawn)  viability (MCF-10A; cell growth or viability, MTT; 50 µM, 96 h): 87%
Cc1cc(S(=O)(=O)NC2CC(N3CCN(CC4CCN(c5ccc6c(c5F)n(C)c(=O)n6C5CCC(=O)NC5=O)CC4)CC3)C2)ccc1Nc1ncc(C(F)(F)F)c(N2CCCC(C)(O)C2)n1 (stereo not drawn)  Papp A→B (MDCK; Caco-2; 1 µM, 2 h, pH 7.4): 1.9 ×10⁻⁶ cm/s
COc1ccc(N2CCN(CC(=O)Nc3ccc(C(=O)C=Cc4ccc(Cl)cc4Cl)cc3)CC2)cc1  viability (MCF-10A; cell growth or viability, MTT; 50 µM, 96 h): 86%
Cc1cc(S(=O)(=O)NC2CC(N3CC[C@@H](OC4CN(c5cccc6c5n(C)c(=O)n6C5CCC(=O)NC5=O)C4)[C@H](F)C3)C2)ccc1Nc1ncc(C(F)(F)F)c(N2CCC[C@](C)(O)C2)n1 (stereo partly drawn)  Papp A→B (MDCK; Caco-2; 1 µM, 2 h, pH 7.4): 0.9 ×10⁻⁶ cm/s
COc1ccc(N2CCN(CC(=O)Nc3ccc(C(=O)C=Cc4ccco4)cc3)CC2)cc1  viability (MCF-10A; cell growth or viability, MTT; 50 µM, 96 h): 82%
Cc1cc(S(=O)(=O)N[C@H]2CC[C@H](CN3CCN(c4cccc(NC5CCC(=O)NC5=O)c4)CC3)CC2)ccc1Nc1ncc(C(F)(F)F)c(N2CCC[C@](C)(O)C2)n1 (stereo partly drawn)  Papp A→B (MDCK; Caco-2; 1 µM, 2 h, pH 7.4): 2.9 ×10⁻⁶ cm/s
O=c1c2ccc(OCc3cccc(OC(F)(F)F)c3)cc2[nH]c2ccc(Cl)c(F)c12  half-life (metabolic stability; mouse, liver microsomes; 1 µM, pH 7.4): > 60 min
